Assay results: paper PMC2720252 (Regenerative medicine, 2009)

Legend:
[1] = test system: wounded skin of neonatal mice; assay: Detection and distribution of peptide in wounded skin; type: in vivo, mouse; conditions: whole-mount skin, 60 μM, 2 h postwounding, streptavidin (Alexa 594) confocal
[2] = test system: neutrophils at 2 mm excisional wounds on neonatal mice; assay: Whole-mount myeloperoxidase neutrophil density assay in neonatal wounds; type: in vivo, mouse; conditions: 48 h postwounding
Outline: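 Two-day-old pups were sedated by hypothermia and given bilateral 2 mm punch wounds at least 1 cm apart; one wound per mouse received 60 μM peptide and the other vehicle. For the 48 h harvest, treatment was repeated at 24 h. Myeloperoxidase-positive cells were grid-counted blind. Analysis used Wilcoxon matched-pairs test.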

[3] = test system: 5 mm excisional wounds on adult CD-1 mice; assay: Full-thickness 5 mm excisional wound closure in adult mice; type: in vivo, mouse
Outline: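 Adult CD-1 mice received 5 mm full-thickness excisional wounds treated with 20% pluronic gel alone (n = 102) or with 60 μM peptide (n = 95). Gel was applied at wounding and again 24 h later. Wounds were imaged under anaesthesia at 1, 4, 7 and 10 days, and area was measured blind to treatment. There were nine independent experiments with 8–16 animals per group. Analysis used t-test with Bonferroni correction.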

[4] = test system: 5 mm excisional wounds on adult CD-1 mice; type: in vivo, mouse; conditions: two blinded observers, vs vehicle
Outline: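 Adult CD-1 mice received full-thickness 5 mm excisional wounds, treated immediately and again at 24 h with 20% pluronic gel with or without 60 μM peptide. Wound images were scored 0–5 by two observers blind to treatment. Redness/swelling was scored at 24 h and 4 days, and appearance/scarring (discoloration, smoothness) at 7 and 10 days. Each wound's score was the mean of both observers. Data came from nine experiments.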

[5] = test system: Cx43-expressing HeLa cells; conditions: cited from earlier work
[6] = test system: second PDZ domain (PDZ2) of zonula occludens (ZO)-1; conditions: cited from earlier work
Cx43 = assay: Quantitative immunolabeling of Cx43 and ZO-1 in wound epidermis; type: in vivo; conditions: adult mouse wound epidermis, 24 h
Outline: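 Paired peptide-treated and control wounds were taken from the same five adult mice. Peptide was given at 60 μM in 20% pluronic gel. Sections taken 24 h after injury were labelled with Cx43 and ZO-1 antibodies plus DAPI and imaged by laser scanning confocal microscopy. Epidermal Cx43 particle size, numerical density and total immunolabelled area were quantified.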

[7] = test system: neutrophils at adult mouse excisional skin injuries; assay: Neutrophil counts in H&E sections of adult excisional wounds; type: in vivo; conditions: 24 h and 4 days, three treatment and three control wounds, p < 0.01-0.001
[8] = test system: healed excisional wounds of adult mice; assay: Tensile testing to failure of skin strips with healed wounds; type: in vivo, mouse; conditions: 3 months postwounding
[9] = adult mice, 5 mm excisional wound, 10-day time course, vs controls

Sequence: RQPKIWFPNRRKPWKKRPRPDDLEI [ACT1]
- spread of peptide in tissue after application to wound [1]: could be observed in tissues surrounding the wound edges
- localisation of neutrophils at wound [2]: frequently sequestered in blood vessels
- healed appearance (qualitative) [3, 9]: less discolored appearance
- swelling / inflammation of wound (qualitative) [3, 9]: less swollen and inflamed
- experiments with significantly accelerated closure rate ([3]; nine independent experiments, 8-16 animals per group): eight of the nine experiments
- scarring/overall appearance score (0-5) ([4]; 7 and 10 days postwounding): significantly improved
- wound redness score (0-5) ([4]; 24 h and 4 days postwounding): significantly decreased
- Cx43 distribution and levels ([5]; Cx43-expressing HeLa cells): redistribution of Cx43 from a detergent-soluble to an insoluble fraction without causing changes in overall levels of the protein
- GJ aggregate size and number ([5]; Cx43-expressing HeLa cells): increase in the size and decrease in the number of GJ aggregates
- subcellular targeting of peptide ([5]; HeLa cells): Cytoplasmic targeting
- effect on Cx43-ZO-1 interaction [6]: competitively inhibiting the interaction of endogenous Cx43 molecules with ZO-1
- apically localized ZO-1 staining proximal to wound edge (Cx43): reduction appeared to be more pronounced
- average size of Cx43 particles (GJs) (Cx43; paired wounds on five mice): significant (p < 0.05) overall increase
- numerical density of Cx43 particles (Cx43; paired wounds on five mice): significantly (p < 0.05) reduced
- neutrophil density [7]: significant decreases
- overall appearance of healed wounds [8]: improvement in overall appearance of the healed wounds is maintained
